Results from ChEMBL document CHEMBL4011643, “Triaryl Benzimidazoles as a New Class of Antibacterial Agents against Resistant Pathogenic Microorganisms” (J Med Chem, 2017).
In brackets after ≈: the same amount, converted by molar mass.

Legend:
Staphylococcus aureus [1] = assay: Antibacterial activity against methicillin-resistant Staphylococcus aureus MRSA252 after 20 hrs by broth microdilution method; format: functional; settings: MRSA252, 20 h
Outline: (§1)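 Broth microdilution in Tryptic Soy Broth; growth read as OD600 after 20 h. MIC taken as the lowest drug concentration giving OD600 below 0.1. Run in triplicate.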

Staphylococcus aureus [2] = assay: Antibacterial activity against methicillin-sensitive Staphylococcus aureus ATCC 9144 after 20 hrs by broth microdilution method; format: functional; settings: ATCC 9144, 20 h
Outline: (§2)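 Broth microdilution in Tryptic Soy Broth, done in triplicate. Growth was read as OD600 after 20 h. MIC is the lowest drug concentration giving OD600 below 0.1.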

Enterococcus faecium = assay: Antibacterial activity against vancomycin-resistant Enterococcus faecium NCTC 12204 after 20 hrs by broth microdilution method; format: functional; settings: NCTC 12204, 20 h; outline: as §1
Staphylococcus aureus [3] = assay: Antibacterial activity against methicillin-resistant Staphylococcus aureus EMRSA-15 after 20 hrs by broth microdilution method; format: functional; settings: EMRSA-15, 20 h; outline: as §1
Enterococcus faecalis [4] = assay: Antibacterial activity against vancomycin-resistant Enterococcus faecalis NCTC 12201 after 20 hrs by broth microdilution method; format: functional; settings: NCTC 12201, 20 h; outline: as §1
[5] = Cytotoxicity against human HeLa cells assessed as cell viability at 25 uM after 24 hrs by MTT assay; format: cell-based; settings: read-out: Activity
Outline: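 HeLa cells, 10000 per well, were grown at 37 °C in 5% CO2 and allowed to settle for 24 h. Compound was then added in triplicate for 24 h of continuous exposure. Viability was read by MTT colorimetry, with absorbance at 570 nm.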

Enterococcus faecalis [6] = assay: Antibacterial activity against vancomycin-sensitive Enterococcus faecalis NCTC 775 after 20 hrs by broth microdilution method; format: functional; settings: NCTC 775, 20 h; outline: as §2

SMILES | MIC (Staphylococcus aureus [1]) | MIC (Staphylococcus aureus [2]) | MIC (Enterococcus faecium) | MIC (Staphylococcus aureus [3]) | MIC (Enterococcus faecalis [4]) | viability at 24 h, 25 µM [5] | MIC (Enterococcus faecalis [6])
Cc1nc2ccc(-c3cccc(-c4ccc(-n5c(C)nc6cc(C(=O)NCCCN(C)C)ccc65)nc4)c3)cc2[nH]1 | > 128 µg/mL | > 128 µg/mL | 64 µg/mL (≈ 118 µM) | > 128 µg/mL | 64 µg/mL (≈ 118 µM) | 62% | 64 µg/mL (≈ 118 µM)
CN[C@H](CC(C)C)C(=O)N[C@H]1C(=O)N[C@@H](CC(N)=O)C(=O)N[C@H]2C(=O)N[C@H]3C(=O)N[C@H](C(=O)N[C@H](C(=O)O)c4cc(O)cc(O)c4-c4cc3ccc4O)[C@H](O)c3ccc(c(Cl)c3)Oc3cc2cc(c3O[C@@H]2O[C@H](CO)[C@@H](O)[C@H](O)[C@H]2O[C@H]2C[C@](C)(N)[C@H](O)[C@H](C)O2)Oc2ccc(cc2Cl)[C@H]1O [VANCOMYCIN] | – | – | > 128 µg/mL | – | > 128 µg/mL | – | 1 µg/mL (≈ 0.69 µM)
CCN(CC)CCCNC(=O)c1ccc2c(c1)nc(C)n2-c1ccc(-c2cccc(NC(=O)c3ccc4nc(C)[nH]c4c3)c2)cn1 | – | – | – | > 128 µg/mL | > 128 µg/mL | – | –
Cc1nc2cc(C(=O)NCCCN(C)C)ccc2n1-c1ccc(Br)cn1 | – | – | – | > 128 µg/mL | > 128 µg/mL | – | –
COC(=O)c1ccc2c(c1)nc(C)n2-c1ccc(-c2cccc(NC(=O)c3ccc4nc(C)[nH]c4c3)c2)cn1 | – | – | – | > 32 µg/mL | > 32 µg/mL | – | –
COC(=O)c1ccc2c(c1)nc(C)n2-c1ccc(-c2cccc(NC(=O)c3ccc4nc(CCCN(C)C)[nH]c4c3)c2)cn1 | – | – | – | > 128 µg/mL | > 128 µg/mL | – | –
Cc1nc2ccc(C(=O)Nc3cccc(-c4ccc(-n5c(C)nc6cc(C(=O)NCCCN7CCOCC7)ccc65)nc4)c3)cc2[nH]1 | – | – | – | > 128 µg/mL | > 128 µg/mL | – | –
